The values below come from ChEMBL document CHEMBL2429739, “Double-targeting using a TrkC ligand conjugated to dipyrrometheneboron difluoride (BODIPY) based photodynamic therapy (PDT) agent” (J Med Chem, 2013).

The source made the active and inactive calls. The rule behind the calls is not given here.

The test system of series [1] is NIH3T3. Nature of the series: Cytotoxicity against mouse NIH/3T3 cells expressing TrkC assessed as cell viability incubated for 2 hrs followed by 7.3 J/cm'2 halogen light irradiation measured after 24 hrs by MTT assay. The format is functional, cell-based. As to conditions: for IC50: NIH3T3, light or radiation study. The method, boiled down: (§1)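 Cells seeded overnight at about 10,000/well (NIH3T3-TrkC) or 7000/well (NIH3T3-WT, SY5Y). Agent applied at 0.02–2 μM final in protein-free PFHM-II medium (<0.001% DMSO) for 2 h. Cells washed and given fresh medium, then irradiated with >480 nm halogen light at 12.2 mW/cm2 (7.3 J/cm2, 10 min). After 24 h, MTT added for 3.5 h; OD read at 570 nm. % dead = 100 − (OD treated/OD control)×100; three runs.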

The subject of series [2] is NIH3T3. Nature of the series: Cellular uptake in mouse NIH/3T3 cells expressing TrkC at 0.5 uM after 2 hrs by confocal microscopy. The series is classed as ADME, cell-based. As to conditions: nih3t3, 2 h. In outline: (§2)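 TrkC-transfected or wild-type NIH3T3 cells exposed to agent at 0.5 μM in supernatant for 2 h. Cells washed three times with PBS, then imaged live by confocal microscopy. Intracellular fluorescence intensity was quantified over 100 cells.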

In series [3] the test system is NIH3T3. Nature of the series: Dark cytotoxicity against mouse NIH/3T3 cells expressing TrkC assessed as cell viability by MTT assay. The series is classed as cell-based. The method, boiled down: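 NIH3T3-TrkC cells given the same 2 h agent treatment and wash as in the light assay, but kept without illumination. Viability measured by MTT; three runs.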
For series [4], the system named is NIH3T3. Nature of the series: Cytotoxicity against wild type mouse NIH/3T3 cells assessed as cell viability after 2 hrs followed by 7.3 J/cm'2 halogen light irradiation measured after 24 hrs by MTT assay. The format is cell-based. As to conditions: nih3t3, 24 h. The method, boiled down: as §1
For orientation: Tetrazolium assays rely on reduction of a dye to a coloured formazan, in cell work by metabolically active cells.

Series [5] can be described thus: Cellular uptake in lysosome of mouse NIH/3T3 cells expressing TrkC at 1 uM after 12 hrs by confocal microscopy. The series is classed as ADME, cell-based. As to conditions: nih3t3, 12 h. The method, boiled down: (§3)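 NIH3T3-TrkC cells (grown in DMEM/F12 with G418 and 10% newborn calf serum) incubated with agent at 1 μM for 12 h at 37 °C, then PBS-washed. Co-stained with LysoTracker Red 500 nM for 30 min at 37 °C, or with MitoTracker Deep Red / ER-Tracker Blue-White at 100 nm for 15 min. Washed again, then live cells imaged by multiphoton confocal Z-stacks in 0.5 μm steps.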

The nature of series [6]: Cytotoxicity against human SH-SY5Y cells expressing TrkC assessed as cell viability after 2 hrs followed by 7.3 J/cm'2 halogen light irradiation measured after 24 hrs by MTT assay. The series is classed as functional, cell-based. As to conditions: light or radiation study. The method, boiled down:
as §1

The nature of series [7]: Cellular uptake in mitochondria of mouse NIH/3T3 cells expressing TrkC at 1 uM after 12 hrs by confocal microscopy. As to conditions: nih3t3, 12 h. The series is classed as ADME. The method, boiled down: as §3
Series [8] deals with NIH3T3. The experiment in a line: Cytotoxicity against mouse NIH/3T3 cells expressing TrkC assessed as cell viability incubated for 2 hrs followed by 7.3 J/cm'2 halogen light irradiation measured after 24 hrs by MTT assay in presence of 20 uM of IY-IY. The format is functional, cell-based. In outline:
(§4)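 NIH3T3-TrkC cells treated for 2 h with agent (0.02–2 μM) together with a constant 20 μM IY-IY or 3.5 nM NT-3 competitor. Cells washed, then irradiated at >480 nm, 12.2 mW/cm2, 7.3 J/cm2. After 24 h, viability read by MTT (OD 570 nm) and expressed as % dead cells; three runs.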

In series [9] the test system is Mus musculus. Nature of the series: Toxicity in mouse under dark condition at 100 mg/kg after 12 days. The format is organism-based. On the set-up: dose 100 mg/kg. As to conditions: in vivo, 288 h.
For series [10], the system named is NIH3T3. Nature of the series: Cytotoxicity against mouse NIH/3T3 cells expressing TrkC assessed as cell viability incubated for 2 hrs followed by 7.3 J/cm'2 halogen light irradiation measured after 24 hrs by MTT assay in presence of 3.5 nM of NT3. The series is classed as functional, cell-based. In outline:
as §4

The nature of series [11]: Cellular uptake in endoplasmic reticulum of mouse NIH/3T3 cells expressing TrkC at 1 uM after 12 hrs by confocal microscopy. The series is classed as ADME, cell-based. As to conditions: nih3t3, 12 h. The method, boiled down:
as §3

The subject of series [12] is NIH3T3. Nature of the series: Cellular uptake in wild type mouse NIH/3T3 cells at 0.5 uM after 2 hrs by confocal microscopy. The series is classed as ADME, cell-based. As to conditions: nih3t3, 2 h. In outline: as §2

As for `CC[C@H](C)[C@@H](C(=O)N1CCN(c2nc(NCCOCCOCCOCc3cn(CCCC4=C5C(C)=C(I)C(C)=[N+]5[B-](F)(F)n5c(C)c(I)c(C)c54)nn3)nc(N3CCN(C(=O)[C@H]([C@@H](C)CC)n4cc([C@@H](N)Cc5ccc(O)cc5)nn4)CC3)n2)CC1)n1cc([C@@H](N)Cc2ccc(O)cc2)nn1`, in [1], the IC50 is above 2000 nM. In series [2], the Drug uptake entry is “Not Active”.
With `CC[C@H](C)[C@H](N)c1cn([C@@H](Cc2ccc(O)cc2)C(=O)N2CCN(c3nc(NCCOCCOCCOCc4cn(CCCC5=C6C(C)=C(I)C(C)=[N+]6[B-](F)(F)n6c(C)c(I)c(C)c65)nn4)nc(N4CCN(C(=O)[C@H](Cc5ccc(O)cc5)n5cc([C@@H](N)[C@@H](C)CC)nn5)CC4)n3)CC2)nn1`, the Activity entry is “Dose-dependent effect” in series [1], “Non-toxic” in [3], “Active” in [4] and “Non-toxic” in [9]. The IC50 is 350 nM in series [1] and 150 nM in [6]. The Drug uptake entry was “Active” in series [2]; “Active” in [5]; “Not Active” in series [7]; “Not Active” in series [11]; “Not Active” in series [12]. Also, the result in [8] and in series [10] was Active.

What is called IC50 is the concentration that gives 50% inhibition.
